Measured values: ChEMBL document CHEMBL3352689 (J Med Chem, 2014)

Assays:
Collagenase 3 = Collagenase 3 (Homo sapiens, UniProt P45452); experiment: Inhibition of human recombinant MMP13 using Cy3-PLGLK(Cy5Q)AR-NH2 as substrate after 40 mins by spectrofluorimetry
Rattus norvegicus = experiment: Intrinsic clearance in iv dosed rat; assay type: ADME, organism-based; settings: in vivo
Liver microsome = experiment: Metabolic stability in rat liver microsomes; assay type: ADME
Outline: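 The free acid was incubated with hepatic microsomes of each species. Stability is reported as clearance in μL/min/mg microsomal protein.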

| IC50 (Collagenase 3) | CL (Rattus norvegicus) | Microsomal clearance (Liver microsome) | SMILES |
| --- | --- | --- | --- |
| 11 nM |  |  | COc1cccc(CNC(=O)c2nc3ccc(F)cc3c(=O)[nH]2)c1 |
| 97 nM |  |  | COc1cccc(CNC(=O)c2nc3ccc(C(F)(F)F)cc3c(=O)[nH]2)c1 |
| 4 nM |  |  | COc1cccc(CNC(=O)c2nc3ccc(OC)cc3c(=O)[nH]2)c1 |
| 2.4 nM |  |  | CCOc1ccc2nc(C(=O)NCc3cccc(OC)c3)[nH]c(=O)c2c1 |
| 27 nM |  |  | COc1cccc(CNC(=O)c2nc3ccc(OC(F)(F)F)cc3c(=O)[nH]2)c1 |
| 110 nM |  |  | COc1cccc(CNC(=O)c2nc3ccc(OCc4ccccc4)cc3c(=O)[nH]2)c1 |
| 1.8 nM |  |  | COc1cccc(CNC(=O)c2nc3ccc(SC)cc3c(=O)[nH]2)c1 |
| 23 nM |  |  | COc1cccc(CNC(=O)c2nc3ccc(S(C)(=O)=O)cc3c(=O)[nH]2)c1 |
| 9.8 nM |  |  | COc1cccc(CNC(=O)c2nc3ccc(-c4ccccc4)cc3c(=O)[nH]2)c1 |
| 6.3 nM |  |  | COc1cccc(CNC(=O)c2nc3ccc(C#N)cc3c(=O)[nH]2)c1 |
| 2200 nM |  |  | COc1cccc(CNC(=O)c2nc3cc(OC)ccc3c(=O)[nH]2)c1 |
| > 10000 nM |  |  | COc1cccc(CNC(=O)c2nc3c(OC)cccc3c(=O)[nH]2)c1 |
| 5 nM |  |  | COc1cccc(CNC(=O)c2nc3cccc(F)c3c(=O)[nH]2)c1 |
| 25 nM |  |  | COc1cccc(CNC(=O)c2nc3cccc(OC)c3c(=O)[nH]2)c1 |
| 8.6 nM |  |  | COc1cccc(CNC(=O)c2nc3cccc(C#N)c3c(=O)[nH]2)c1 |
| 2.2 nM |  |  | COc1cccc(CNC(=O)c2nc3cccc(-c4ccccc4)c3c(=O)[nH]2)c1 |

| IC50 (Collagenase 3) | CL (Rattus norvegicus) | Microsomal clearance (Liver microsome) | SMILES |
| --- | --- | --- | --- |
| 0.53 nM |  |  | COc1cccc(CNC(=O)c2nc3cccc(Oc4ccccc4)c3c(=O)[nH]2)c1 |
| 0.31 nM |  |  | COc1cccc(CNC(=O)c2nc3cccc(OCc4ccccc4)c3c(=O)[nH]2)c1 |
| 0.69 nM | 28.3 mL/min/kg | 170 µL/min/mg | COc1cccc(CNC(=O)c2nc3cccc(OCCc4ccccc4)c3c(=O)[nH]2)c1 |
| 0.52 nM |  |  | COc1cccc(CNC(=O)c2nc3cccc(OCCCc4ccccc4)c3c(=O)[nH]2)c1 |
| 1.6 nM |  |  | COc1cccc(CNC(=O)c2nc3cccc(OCCOCc4ccccc4)c3c(=O)[nH]2)c1 |
| 4.3 nM |  |  | COc1cccc(CNC(=O)c2nc3cccc(NCCc4ccccc4)c3c(=O)[nH]2)c1 |
| 9.7 nM |  |  | COc1cccc(CNC(=O)c2nc3cccc(SCCc4ccccc4)c3c(=O)[nH]2)c1 |
| 2.9 nM |  |  | COc1cccc(CNC(=O)c2nc3cccc(CCCc4ccccc4)c3c(=O)[nH]2)c1 |
| 1.7 nM |  |  | COc1cccc(CNC(=O)c2nc3cccc(COCc4ccccc4)c3c(=O)[nH]2)c1 |
| 16 nM |  |  | COc1cccc(CNC(=O)c2nc3cccc(CN(C)Cc4ccccc4)c3c(=O)[nH]2)c1 |
| 0.16 nM |  |  | COc1cccc(CNC(=O)c2nc3cccc(CC(=O)Nc4ccccc4)c3c(=O)[nH]2)c1 |
| 0.99 nM |  |  | COc1cccc(CNC(=O)c2nc3cccc(OCCC4CCCCC4)c3c(=O)[nH]2)c1 |
| 34 nM |  |  | COc1cccc(CNC(=O)c2nc3cccc(OCCN4CCCCC4)c3c(=O)[nH]2)c1 |
| 0.04 nM | 17 mL/min/kg | 150 µL/min/mg | COc1cccc(CNC(=O)c2nc3ccc(F)c(OCCc4ccccc4)c3c(=O)[nH]2)c1 |
| 0.15 nM | 28.3 mL/min/kg | 180 µL/min/mg | COc1cccc(CNC(=O)c2nc3ccc(F)c(OCCc4ccc(F)cc4)c3c(=O)[nH]2)c1 |
| 0.03 nM | 233 mL/min/kg | 140 µL/min/mg | COc1cccc(CNC(=O)c2nc3ccc(F)c(OCCc4ccc(N)cc4)c3c(=O)[nH]2)c1 |
